Assay results of several laboratories.
Lines come from different studies, so protocols differ.
Target: Tyrosine-protein kinase Yes (YES1, Homo sapiens, UniProt P07947)

SMILES | assay | setting | quantity | value
COc1ncccc1-c1cnn2ccc(N3CCN(C(=O)OC(C)C)CC3)nc12 | binding, competition with immobilised ligand | 1 µM | remaining binding | 100%
Cn1cc(-c2cc(F)cc(N3CCn4c(cc5c4CCCC5)C3=O)c2CO)cc(Nc2ccc(N3CCN(C4COC4)CC3)cn2)c1=O | enzyme activity, inhibitor | 0.1 µM | inhibition | 11%
Cc1nn(C)cc1-c1nc2c(N3CCN(Cc4ccc(Cl)cc4)CC3)c(Cl)cnc2[nH]1 | binding, competition with immobilised ligand | 1 µM | remaining binding | 96%
O=c1[nH]c2ccccc2n1C1CCN(Cc2ccc(-c3[nH]c4cc5ncnc5cc4nc3-c3ccccc3)cc2)CC1 | cell-free assay | 0.5 µM | remaining signal | 90.8%
Nc1ncc(-c2nc(N3CCOCC3)nc(N3CCOCC3)n2)c(C(F)F)n1 | binding, competition with immobilised ligand | 10 µM | remaining binding | 80%
C#Cc1n[nH]c2c(-c3cn([C@@H](C)c4ccccn4)c(=O)[nH]c3=O)cc(F)cc12 | enzyme activity, inhibitor | 0.1 µM | inhibition | -3.4%
Cn1cncc1[C@@](O)(COc1ccc(C#N)cc1-c1ccc(OC(F)(F)F)cc1)c1ccc(C#N)cc1 | cell-free assay, competition with immobilised ligand | 1 µM | remaining binding | 100%
CC(C)(C)c1cc(C=C(C#N)C#N)cc(Br)c1O | enzyme activity, inhibitor | 0.5 µM | remaining activity | 83%
